In ChEMBL document CHEMBL3745686 (Eur J Med Chem, 2016):
Active and inactive are the calls of the source. The rule behind the calls is not given here.

Experiments:
P2Y purinoceptor 1 [1] = target: T1, P2Y purinoceptor 1 (Homo sapiens, UniProt P47900); assay: Antagonist activity at human platelet P2Y1 receptor assessed as inhibition of ADP-induced increase in cytosolic calcium level by FLUO-4 staining based flow cytometric analysis; assay type: functional
How it was run: (§1)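 Stimulus was extracellular Ca2+ uptake on 1 μM test compound (P2X1, scaled to 20 μM β,γ-CH2-ATP as 100%, selective P2Y1 inhibitor control), or 3 μM ADP (P2Y1 antagonism; omitted for agonism).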

P2Y purinoceptor 12 [2] = target: T2, P2Y purinoceptor 12 (Homo sapiens, UniProt Q9H244); assay: Agonist activity at human platelet P2Y12 receptor assessed as decrease in intra-platelet phosphorylated VASP by flow cytometric analysis
Platelet = assay: Anti-aggregatory activity in human platelet rich plasma assessed as inhibition of ADP-induced platelet shape change; assay type: functional, cell-free
P2Y purinoceptor 1 [3] = target: T1, P2Y purinoceptor 1; assay: Agonist activity at human platelet P2Y1 receptor assessed as increase in cytosolic calcium level by FLUO-4 staining based flow cytometric analysis; assay type: functional; how it was run: as §1
P2Y purinoceptor 12 [4] = target: T2, P2Y purinoceptor 12; assay: Antagonist activity at human platelet P2Y12 receptor assessed as inhibition of ADP-mediated decrease in intra-platelet phosphorylated VASP by flow cytometric analysis
[5] = target: T3, P2X purinoceptor 1 (Homo sapiens) (UniProt P51575); assay: Agonist activity at human platelet P2X1 receptor assessed as increase in cytosolic calcium level at 1 uM by […] staining based flow cytometric analysis relative to beta,gamma-CH2-ATP; how it was run: as §1
T3 sequence (whole entry): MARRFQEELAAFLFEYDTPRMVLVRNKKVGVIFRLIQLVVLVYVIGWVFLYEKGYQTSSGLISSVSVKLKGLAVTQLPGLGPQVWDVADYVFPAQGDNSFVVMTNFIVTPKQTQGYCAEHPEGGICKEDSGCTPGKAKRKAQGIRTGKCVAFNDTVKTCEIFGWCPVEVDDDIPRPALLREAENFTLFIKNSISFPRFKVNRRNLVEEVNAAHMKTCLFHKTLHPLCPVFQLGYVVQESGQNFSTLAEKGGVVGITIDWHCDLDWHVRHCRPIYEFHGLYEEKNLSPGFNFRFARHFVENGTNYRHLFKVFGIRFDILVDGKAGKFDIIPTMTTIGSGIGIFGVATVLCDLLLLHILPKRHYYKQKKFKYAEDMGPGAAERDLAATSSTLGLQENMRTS

Plasma [6] = assay: Half life in rat plasma at 50 uM measured at 1 to 4 hrs; assay type: ADME, cell-free
Plasma [7] = assay: Half life in human plasma at 50 uM measured at 1 to 4 hrs; assay type: ADME, cell-free
Plasma [8] = assay: Metabolic stability in rat plasma assessed as first order elimination rate constant at 50 uM measured at 1 to 4 hrs; assay type: ADME, cell-free
Plasma [9] = assay: Metabolic stability in human plasma assessed as first order elimination rate constant at 50 uM measured at 1 to 4 hrs; assay type: ADME, cell-free
[10] = Anti-aggregatory activity in human platelet rich plasma assessed as inhibition of ADP-induced platelet aggregation by optical aggregometry; assay type: functional, cell-free

T2 sequence (Q9H244 whole entry): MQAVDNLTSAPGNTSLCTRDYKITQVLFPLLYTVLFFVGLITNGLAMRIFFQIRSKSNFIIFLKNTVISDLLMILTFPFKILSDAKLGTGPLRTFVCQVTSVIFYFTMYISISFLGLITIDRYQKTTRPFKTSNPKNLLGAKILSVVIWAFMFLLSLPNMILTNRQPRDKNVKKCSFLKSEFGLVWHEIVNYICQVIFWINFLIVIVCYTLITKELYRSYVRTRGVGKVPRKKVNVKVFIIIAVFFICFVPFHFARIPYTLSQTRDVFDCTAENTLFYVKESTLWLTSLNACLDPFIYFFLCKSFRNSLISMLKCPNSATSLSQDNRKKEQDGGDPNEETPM
T1 sequence (P47900 whole entry): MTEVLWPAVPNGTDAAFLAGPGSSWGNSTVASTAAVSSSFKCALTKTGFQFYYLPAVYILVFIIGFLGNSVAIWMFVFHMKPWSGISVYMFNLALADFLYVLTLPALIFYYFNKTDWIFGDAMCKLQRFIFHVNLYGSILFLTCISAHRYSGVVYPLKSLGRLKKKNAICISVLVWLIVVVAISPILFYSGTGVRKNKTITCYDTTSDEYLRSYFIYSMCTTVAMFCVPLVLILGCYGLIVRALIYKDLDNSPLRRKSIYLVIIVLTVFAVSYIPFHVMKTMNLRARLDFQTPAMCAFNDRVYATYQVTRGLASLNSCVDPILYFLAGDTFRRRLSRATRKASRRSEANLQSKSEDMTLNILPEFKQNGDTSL

Nc1ncnc2c1ncn2[C@@H]1O[C@H](COP(=O)(S)OP(=O)(O)C(Cl)P(=O)(O)OP(=O)(S)OC[C@H]2O[C@@H](n3cnc4c(N)ncnc43)[C@H](O)[C@@H]2O)[C@@H](O)[C@H]1O (mixture of isomers)
IC50 (P2Y purinoceptor 1 [1]): 10200 nM

Nc1nc(Cl)nc2c1ncn2[C@@H]1O[C@H](COP(=O)(S)OP(=O)(O)C(Cl)P(=O)(O)OP(=O)(S)OC[C@H]2O[C@@H](n3cnc4c(N)nc(Cl)nc43)[C@H](O)[C@@H]2O)[C@@H](O)[C@H]1O (mixture of isomers)
Activity (P2Y purinoceptor 12 [2]): inactive | inhibition (Platelet): Active | Activity (P2Y purinoceptor 1 [3]): inactive | IC50 (P2Y purinoceptor 12 [4]): 9300 nM | IC50 (P2Y purinoceptor 1 [1]): 7370 nM | Activity [5]: 0.07%

CNc1nc(SC)nc2c1ncn2[C@@H]1O[C@H](COP(=O)(S)OP(=O)(O)C(Cl)P(=O)(O)OP(=O)(S)OC[C@H]2O[C@@H](n3cnc4c(NC)nc(SC)nc43)[C@H](O)[C@@H]2O)[C@@H](O)[C@H]1O (stereo partly drawn)
Activity (P2Y purinoceptor 12 [2]): inactive | inhibition (Platelet): Active | Activity (P2Y purinoceptor 1 [3]): inactive | IC50 (P2Y purinoceptor 12 [4]): 730 nM | IC50 (P2Y purinoceptor 1 [1]): 360 nM | Activity [5]: 92%

CSc1nc(N)c2ncn([C@@H]3O[C@H](COP(=O)([S-])OP(=O)([O-])C(Cl)P(=O)([O-])OP(=O)([S-])OC[C@H]4O[C@@H](n5cnc6c(N)nc(SC)nc65)[C@H](O)[C@@H]4O)[C@@H](O)[C@H]3O)c2n1.[Na+].[Na+].[Na+].[Na+] (single isomer, unassigned; diastereomer 4)
t1/2 (Plasma [6]): 1.37 h | t1/2 (Plasma [7]): 16.4 h | Kel (Plasma [8]): 0.508 h⁻¹ | Kel (Plasma [9]): 0.0424 h⁻¹ | IC50 [10]: 110 nM

CSc1nc(N)c2ncn([C@@H]3O[C@H](COP(=O)(O)OP(=O)(O)C(Cl)P(=O)(O)OP(=O)(O)OC[C@H]4O[C@@H](n5cnc6c(N)nc(SC)nc65)[C@H](O)[C@@H]4O)[C@@H](O)[C@H]3O)c2n1 (stereo partly drawn)
Activity (P2Y purinoceptor 12 [2]): inactive | inhibition (Platelet): Active | Activity (P2Y purinoceptor 1 [3]): inactive | IC50 (P2Y purinoceptor 12 [4]): 310 nM | IC50 (P2Y purinoceptor 1 [1]): 29000 nM

Nc1nc(SCCC(F)(F)F)nc2c1ncn2[C@@H]1O[C@H](COP(=O)(S)OP(=O)(O)C(Cl)P(=O)(O)OP(=O)(S)OC[C@H]2O[C@@H](n3cnc4c(N)nc(SCCC(F)(F)F)nc43)[C@H](O)[C@@H]2O)[C@@H](O)[C@H]1O (mixture of isomers)
Activity (P2Y purinoceptor 12 [2]): inactive | inhibition (Platelet): Active | Activity (P2Y purinoceptor 1 [3]): inactive | IC50 (P2Y purinoceptor 12 [4]): 210 nM | IC50 (P2Y purinoceptor 1 [1]): 5200 nM | Activity [5]: 4.7%

CSc1nc(N)c2ncn([C@@H]3O[C@H](COP(=O)(S)OP(=O)(O)C(Cl)(Cl)P(=O)(O)OP(=O)(S)OC[C@H]4O[C@@H](n5cnc6c(N)nc(SC)nc65)[C@H](O)[C@@H]4O)[C@@H](O)[C@H]3O)c2n1 (mixture of isomers)
Activity (P2Y purinoceptor 12 [2]): inactive | inhibition (Platelet): Active | Activity (P2Y purinoceptor 1 [3]): inactive | IC50 (P2Y purinoceptor 12 [4]): 1120 nM | IC50 (P2Y purinoceptor 1 [1]): 1020 nM | Activity [5]: 3.3%

CCCCCSc1nc(N)c2ncn([C@@H]3O[C@H](COP(=O)(S)OP(=O)(O)C(Cl)P(=O)(O)OP(=O)(S)OC[C@H]4O[C@@H](n5cnc6c(N)nc(SCCCCC)nc65)[C@H](O)[C@@H]4O)[C@@H](O)[C@H]3O)c2n1 (mixture of isomers)
Activity (P2Y purinoceptor 12 [2]): inactive | inhibition (Platelet): Active | Activity (P2Y purinoceptor 1 [3]): inactive | IC50 (P2Y purinoceptor 12 [4]): 3100 nM | IC50 (P2Y purinoceptor 1 [1]): 4210 nM | Activity [5]: 4.7%

CSc1nc(N)c2ncn([C@@H]3O[C@H](COP(=O)([S-])OP(=O)([O-])C(Cl)P(=O)([O-])OP(=O)([S-])OC[C@H]4O[C@@H](n5cnc6c(N)nc(SC)nc65)[C@H](O)[C@@H]4O)[C@@H](O)[C@H]3O)c2n1.[Na+].[Na+].[Na+].[Na+] (single isomer, unassigned; diastereomer 3)
t1/2 (Plasma [6]): 5.4 h | t1/2 (Plasma [7]): 31.9 h | Kel (Plasma [8]): 0.128 h⁻¹ | Kel (Plasma [9]): 0.0217 h⁻¹ | IC50 [10]: 64 nM

CNc1ncnc2c1ncn2[C@H]1C[C@H](OP(=O)(O)O)[C@@H](COP(=O)(O)O)O1
IC50 (P2Y purinoceptor 1 [1]): 2250 nM

CSc1nc(N)c2ncn([C@@H]3O[C@H](COP(=O)(O)OP(=O)(O)OP(=O)(O)OP(=O)(O)OC[C@H]4O[C@@H](n5cnc6c(N)nc(SC)nc65)[C@H](O)[C@@H]4O)[C@@H](O)[C@H]3O)c2n1
Activity (P2Y purinoceptor 12 [2]): inactive | inhibition (Platelet): Active | Activity (P2Y purinoceptor 1 [3]): inactive | IC50 (P2Y purinoceptor 12 [4]): 1400 nM | IC50 (P2Y purinoceptor 1 [1]): 4900 nM | Activity [5]: 48%

CCCSc1nc(N)c2ncn([C@@H]3O[C@H](COP(=O)(S)OP(=O)(O)C(Cl)P(=O)(O)OP(=O)(S)OC[C@H]4O[C@@H](n5cnc6c(N)nc(SCCC)nc65)[C@H](O)[C@@H]4O)[C@@H](O)[C@H]3O)c2n1 (mixture of isomers)
Activity (P2Y purinoceptor 12 [2]): inactive | inhibition (Platelet): Active | Activity (P2Y purinoceptor 1 [3]): inactive | IC50 (P2Y purinoceptor 12 [4]): 1020 nM | IC50 (P2Y purinoceptor 1 [1]): 6300 nM | Activity [5]: 31%

CSc1nc(N)c2ncn([C@@H]3O[C@H](COP(=O)([S-])OP(=O)([O-])C(Cl)P(=O)([O-])OP(=O)([S-])OC[C@H]4O[C@@H](n5cnc6c(N)nc(SC)nc65)[C@H](O)[C@@H]4O)[C@@H](O)[C@H]3O)c2n1.[Na+].[Na+].[Na+].[Na+] (single isomer, unassigned; diastereomer 2)
t1/2 (Plasma [6]): 5.06 h | t1/2 (Plasma [7]): 40.6 h | Kel (Plasma [8]): 0.137 h⁻¹ | Kel (Plasma [9]): 0.0171 h⁻¹ | IC50 [10]: 83 nM

CSc1nc(N)c2ncn([C@@H]3O[C@H](COP(=O)([S-])OP(=O)([O-])C(Cl)P(=O)([O-])OP(=O)([S-])OC[C@H]4O[C@@H](n5cnc6c(N)nc(SC)nc65)[C@H](O)[C@@H]4O)[C@@H](O)[C@H]3O)c2n1.[Na+].[Na+].[Na+].[Na+] (single isomer, unassigned; diastereomer 1)
t1/2 (Plasma [6]): 100.5 h | t1/2 (Plasma [7]): 71 h | Kel (Plasma [8]): 0.0069 h⁻¹ | Kel (Plasma [9]): 0.00976 h⁻¹ | IC50 [10]: 76 nM

CCCNc1ncnc2c1ncn2[C@@H]1O[C@H](COP(=O)(S)OP(=O)(O)C(Cl)P(=O)(O)OP(=O)(S)OC[C@H]2O[C@@H](n3cnc4c(NCCC)ncnc43)[C@H](O)[C@@H]2O)[C@@H](O)[C@H]1O (mixture of isomers)
Activity (P2Y purinoceptor 12 [2]): inactive | inhibition (Platelet): Active | Activity (P2Y purinoceptor 1 [3]): inactive | IC50 (P2Y purinoceptor 12 [4]): 156000 nM | IC50 (P2Y purinoceptor 1 [1]): 8800 nM | Activity [5]: -0.01%

CSc1nc(N)c2ncn([C@@H]3O[C@H](COP(=O)(S)OP(=O)(O)OP(=O)(O)OP(=O)(S)OC[C@H]4O[C@@H](n5cnc6c(N)nc(SC)nc65)[C@H](O)[C@@H]4O)[C@@H](O)[C@H]3O)c2n1 (mixture of isomers)
Activity (P2Y purinoceptor 12 [2]): inactive | inhibition (Platelet): Active | Activity (P2Y purinoceptor 1 [3]): inactive | IC50 (P2Y purinoceptor 12 [4]): 2400 nM | IC50 (P2Y purinoceptor 1 [1]): 160 nM | Activity [5]: 3%

Nc1nc(I)nc2c1ncn2[C@@H]1O[C@H](COP(=O)(S)OP(=O)(O)C(Cl)P(=O)(O)OP(=O)(S)OC[C@H]2O[C@@H](n3cnc4c(N)nc(I)nc43)[C@H](O)[C@@H]2O)[C@@H](O)[C@H]1O (mixture of isomers)
Activity (P2Y purinoceptor 12 [2]): inactive | inhibition (Platelet): Active | Activity (P2Y purinoceptor 1 [3]): inactive | IC50 (P2Y purinoceptor 12 [4]): 1350 nM | IC50 (P2Y purinoceptor 1 [1]): 2650 nM | Activity [5]: 0.69%

CNc1ncnc2c1ncn2[C@@H]1O[C@H](COP(=O)(S)OP(=O)(O)C(Cl)P(=O)(O)OP(=O)(S)OC[C@H]2O[C@@H](n3cnc4c(NC)ncnc43)[C@H](O)[C@@H]2O)[C@@H](O)[C@H]1O (mixture of isomers)
Activity (P2Y purinoceptor 12 [2]): inactive | inhibition (Platelet): Active | Activity (P2Y purinoceptor 1 [3]): inactive | IC50 (P2Y purinoceptor 12 [4]): > 200000 nM | IC50 (P2Y purinoceptor 1 [1]): 1970 nM | Activity [5]: 0.31%
